Assay results: ChEMBL document CHEMBL1139352, “Synthesis and evaluation of novel inhibitors of Pim-1 and Pim-2 protein kinases” (J Med Chem, 2009)

Columns and labels:
Mus musculus [1] = assay: Toxicity in Swiss Webster mouse assessed as monocyte count at 50 mg/kg, ip daily for 7 days measured after 7 days; format: organism-based; parameters: dose 50 mg/kg, route intraperitoneal; details: in vivo, 168 h
Mus musculus [2] = assay: Toxicity in Swiss Webster mouse assessed as K+ level at 50 mg/kg, ip daily for 7 days measured after 7 days; format: organism-based; parameters: dose 50 mg/kg, route intraperitoneal; details: in vivo, 168 h
Mus musculus [3] = assay: Toxicity in Swiss Webster mouse assessed as Na+ level at 3 mg/kg, ip daily for 7 days measured after 7 days; format: organism-based; parameters: dose 3 mg/kg, route intraperitoneal; details: in vivo, 168 h
Mus musculus [4] = assay: Toxicity in Swiss Webster mouse assessed as hemoglobin level at 50 mg/kg, ip daily for 7 days measured after 7 days; format: organism-based; parameters: dose 50 mg/kg, route intraperitoneal; details: in vivo, 168 h
Mus musculus [5] = assay: Toxicity in Swiss Webster mouse assessed as alkaline phosphatase level at 10 mg/kg, ip daily for 7 days measured after 7 days; format: organism-based; parameters: dose 10 mg/kg, route intraperitoneal; details: in vivo, 168 h
[6] = target: Glycogen synthase kinase-3 beta (Homo sapiens) (UniProt P49841); assay: Inhibition of GSK3-beta at 5 uM
Mus musculus [7] = assay: Toxicity in Swiss Webster mouse assessed as amylase level at 10 mg/kg, ip daily for 7 days measured after 7 days; format: organism-based; parameters: dose 10 mg/kg, route intraperitoneal; details: in vivo, 168 h
[8] = target: Protein kinase C beta type (Homo sapiens) (UniProt P05771); assay: Inhibition of PKCbeta2 at 5 uM
[9] = target: Serine/threonine-protein kinase 3 (Homo sapiens) (UniProt Q13188); assay: Inhibition of MST2 at 5 uM
[10] = target: Serine/threonine-protein kinase PLK1 (Homo sapiens) (UniProt P53350); assay: Inhibition of PLK1 at 5 uM
Mus musculus [11] = assay: Toxicity in Swiss Webster mouse assessed as creatinine level at 50 mg/kg, ip daily for 7 days measured after 7 days; format: organism-based; parameters: dose 50 mg/kg, route intraperitoneal; details: in vivo, 168 h
[12] = target: Dual specificity tyrosine-phosphorylation-regulated kinase 1A (Homo sapiens) (UniProt Q13627); assay: Inhibition of DYRK1alpha at 5 uM
Mus musculus [13] = assay: Toxicity in Swiss Webster mouse assessed as alkaline phosphatase level at 50 mg/kg, ip daily for 7 days measured after 7 days; format: organism-based; parameters: dose 50 mg/kg, route intraperitoneal; details: in vivo, 168 h
Mus musculus [14] = assay: Toxicity in Swiss Webster mouse assessed as blood urea nitrogen level at 50 mg/kg, ip daily for 7 days measured after 7 days; format: organism-based; parameters: dose 50 mg/kg, route intraperitoneal; details: in vivo, 168 h
[15] = target: Inhibitor of nuclear factor kappa-B kinase subunit beta (Homo sapiens) (UniProt O14920); assay: Inhibition of IKK-beta at 5 uM
[16] = target: RAC-beta serine/threonine-protein kinase (Homo sapiens) (UniProt P31751); assay: Inhibition of AKT2 at 5 uM
Mus musculus [17] = assay: Toxicity in Swiss Webster mouse assessed as white blood cell count at 10 mg/kg, ip daily for 7 days measured after 7 days; format: organism-based; parameters: dose 10 mg/kg, route intraperitoneal; details: in vivo, 168 h
How it was run: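 Six-week-old female Swiss Webster mice (about 25 g) received intraperitoneal injections daily for 7 days. Doses were 3, 10 or 50 mg/kg, with a vehicle group (30% PEG-400, 5% Tween-80, 65% DMSO). Values are reported as ranges per group.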

Mus musculus [18] = assay: Toxicity in Swiss Webster mouse assessed as amylase level at 50 mg/kg, ip daily for 7 days measured after 7 days; format: organism-based; parameters: dose 50 mg/kg, route intraperitoneal; details: in vivo, 168 h
[19] = target: Fibroblast growth factor receptor 1 (Homo sapiens) (UniProt P11362); assay: Inhibition of FGFR1 at 5 uM
[20] = Inhibition of CAMK2 at 5 uM
[21] = target: Insulin-like growth factor 1 receptor (Homo sapiens) (UniProt P08069); assay: Inhibition of IGF1R at 5 uM
Mus musculus [22] = assay: Toxicity in Swiss Webster mouse assessed as K+ level at 10 mg/kg, ip daily for 7 days measured after 7 days; format: organism-based; parameters: dose 10 mg/kg, route intraperitoneal; details: in vivo, 168 h
Mus musculus [23] = assay: Toxicity in Swiss Webster mouse assessed as glucose level at 3 mg/kg, ip daily for 7 days measured after 7 days; format: organism-based; parameters: dose 3 mg/kg, route intraperitoneal; details: in vivo, 168 h
[24] = tested on: Receptor-type tyrosine-protein kinase FLT3 (Homo sapiens), P36888 [D835Y]; assay: Inhibition of FLT3(D835Y) at 5 uM
[25] = target: Ribosomal protein S6 kinase alpha-5 (Homo sapiens) (UniProt O75582); assay: Inhibition of MSK1 at 5 uM
[26] = target: Tyrosine-protein kinase Lck (Homo sapiens) (UniProt P06239); assay: Inhibition of LCK at 5 uM
[27] = target: Insulin receptor (Homo sapiens) (UniProt P06213); assay: Inhibition of INSR at 5 uM
[28] = target: Protein kinase C zeta type (Homo sapiens) (UniProt Q05513); assay: Inhibition of PKCzeta at 5 uM
[29] = target: Mitogen-activated protein kinase kinase kinase kinase 4 (Homo sapiens) (UniProt O95819); assay: Inhibition of HGK at 5 uM
Mus musculus [30] = assay: Toxicity in Swiss Webster mouse assessed as creatinine level at 10 mg/kg, ip daily for 7 days measured after 7 days; format: organism-based; parameters: dose 10 mg/kg, route intraperitoneal; details: in vivo, 168 h
Mus musculus [31] = assay: Toxicity in Swiss Webster mouse assessed as hemoglobin level at 10 mg/kg, ip daily for 7 days measured after 7 days; format: organism-based; parameters: dose 10 mg/kg, route intraperitoneal; details: in vivo, 168 h
[32] = target: Ribosomal protein S6 kinase alpha-1 (Homo sapiens) (UniProt Q15418); assay: Inhibition of RSK1 at 5 uM
Mus musculus [33] = assay: Toxicity in Swiss-Webster mouse at 50 mg/kg, ip daily for 5 days; format: organism-based; parameters: dose 50 mg/kg, route intraperitoneal; details: in vivo, 120 h
[34] = target: Vascular endothelial growth factor receptor 2 (Homo sapiens) (UniProt P35968); assay: Inhibition of KDR at 5 uM
[35] = target: Tyrosine-protein kinase Lyn (Homo sapiens) (UniProt P07948); assay: Inhibition of LYN at 5 uM
[36] = target: Serine/threonine-protein kinase D2 (Homo sapiens) (UniProt Q9BZL6); assay: Inhibition of PKD2 at 5 uM
Mus musculus [37] = assay: Toxicity in Swiss Webster mouse assessed as albumin level at 3 mg/kg, ip daily for 7 days measured after 7 days; format: organism-based; parameters: dose 3 mg/kg, route intraperitoneal; details: in vivo, 168 h
Mus musculus [38] = assay: Toxicity in Swiss Webster mouse assessed as lymphocyte count at 3 mg/kg, ip daily for 7 days measured after 7 days; format: organism-based; parameters: dose 3 mg/kg, route intraperitoneal; details: in vivo, 168 h
Mus musculus [39] = assay: Toxicity in Swiss Webster mouse assessed as granulocyte count at 50 mg/kg, ip daily for 7 days measured after 7 days; format: organism-based; parameters: dose 50 mg/kg, route intraperitoneal; details: in vivo, 168 h
Mus musculus [40] = assay: Toxicity against mouse JC cells xenografted BALB/c mouse assessed as loss of body weight at 50 mg/kg, ip for 5 days per week; format: organism-based; parameters: dose 50 mg/kg, route intraperitoneal; details: in vivo, 120 h
Mus musculus [41] = assay: Toxicity in Swiss Webster mouse assessed as Na+ level at 50 mg/kg, ip daily for 7 days measured after 7 days; format: organism-based; parameters: dose 50 mg/kg, route intraperitoneal; details: in vivo, 168 h
[42] = target: Serine/threonine-protein kinase PAK 2 (Homo sapiens) (UniProt Q13177); assay: Inhibition of PAK2 at 5 uM
Mus musculus [43] = assay: Toxicity in Swiss Webster mouse assessed as granulocyte count at 10 mg/kg, ip daily for 7 days measured after 7 days; format: organism-based; parameters: dose 10 mg/kg, route intraperitoneal; details: in vivo, 168 h
[44] = target: RAC-gamma serine/threonine-protein kinase (Homo sapiens) (UniProt Q9Y243); assay: Inhibition of AKT3 at 5 uM
Mus musculus [45] = assay: Toxicity in Swiss Webster mouse assessed as amylase level at 3 mg/kg, ip daily for 7 days measured after 7 days; format: organism-based; parameters: dose 3 mg/kg, route intraperitoneal; details: in vivo, 168 h
[46] = target: Receptor-type tyrosine-protein kinase FLT3 (Homo sapiens) (UniProt P36888); assay: Inhibition of FLT3 at 5 uM
Mus musculus [47] = assay: Toxicity in Swiss Webster mouse assessed as phosphate level at 10 mg/kg, ip daily for 7 days measured after 7 days; format: organism-based; parameters: dose 10 mg/kg, route intraperitoneal; details: in vivo, 168 h
Mus musculus [48] = assay: Toxicity in Swiss Webster mouse assessed as albumin level at 50 mg/kg, ip daily for 7 days measured after 7 days; format: organism-based; parameters: dose 50 mg/kg, route intraperitoneal; details: in vivo, 168 h

Fibroblast growth factor receptor 1 (Homo sapiens), sequence (P11362 22-822 limits assumed): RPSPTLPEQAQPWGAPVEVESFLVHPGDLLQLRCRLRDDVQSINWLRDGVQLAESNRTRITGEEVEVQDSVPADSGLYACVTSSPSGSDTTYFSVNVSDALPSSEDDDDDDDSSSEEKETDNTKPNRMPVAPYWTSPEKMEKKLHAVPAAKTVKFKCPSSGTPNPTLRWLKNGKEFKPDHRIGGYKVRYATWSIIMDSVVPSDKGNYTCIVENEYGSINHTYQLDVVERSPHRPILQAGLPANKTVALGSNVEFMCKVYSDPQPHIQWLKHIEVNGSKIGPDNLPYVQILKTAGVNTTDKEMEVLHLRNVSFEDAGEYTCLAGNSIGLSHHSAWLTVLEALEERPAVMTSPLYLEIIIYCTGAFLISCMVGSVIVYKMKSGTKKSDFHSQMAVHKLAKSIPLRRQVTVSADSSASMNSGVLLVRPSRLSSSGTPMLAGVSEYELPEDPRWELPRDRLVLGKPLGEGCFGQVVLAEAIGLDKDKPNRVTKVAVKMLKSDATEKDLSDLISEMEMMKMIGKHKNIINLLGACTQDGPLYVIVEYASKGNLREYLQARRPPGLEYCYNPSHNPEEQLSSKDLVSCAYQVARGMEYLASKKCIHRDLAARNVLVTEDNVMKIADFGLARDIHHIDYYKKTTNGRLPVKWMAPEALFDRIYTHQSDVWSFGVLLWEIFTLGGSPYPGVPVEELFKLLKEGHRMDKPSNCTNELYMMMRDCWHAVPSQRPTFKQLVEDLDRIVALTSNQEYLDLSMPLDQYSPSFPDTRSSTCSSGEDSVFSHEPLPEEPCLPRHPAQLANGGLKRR
Protein kinase C zeta type (Homo sapiens), sequence (Q05513 whole entry): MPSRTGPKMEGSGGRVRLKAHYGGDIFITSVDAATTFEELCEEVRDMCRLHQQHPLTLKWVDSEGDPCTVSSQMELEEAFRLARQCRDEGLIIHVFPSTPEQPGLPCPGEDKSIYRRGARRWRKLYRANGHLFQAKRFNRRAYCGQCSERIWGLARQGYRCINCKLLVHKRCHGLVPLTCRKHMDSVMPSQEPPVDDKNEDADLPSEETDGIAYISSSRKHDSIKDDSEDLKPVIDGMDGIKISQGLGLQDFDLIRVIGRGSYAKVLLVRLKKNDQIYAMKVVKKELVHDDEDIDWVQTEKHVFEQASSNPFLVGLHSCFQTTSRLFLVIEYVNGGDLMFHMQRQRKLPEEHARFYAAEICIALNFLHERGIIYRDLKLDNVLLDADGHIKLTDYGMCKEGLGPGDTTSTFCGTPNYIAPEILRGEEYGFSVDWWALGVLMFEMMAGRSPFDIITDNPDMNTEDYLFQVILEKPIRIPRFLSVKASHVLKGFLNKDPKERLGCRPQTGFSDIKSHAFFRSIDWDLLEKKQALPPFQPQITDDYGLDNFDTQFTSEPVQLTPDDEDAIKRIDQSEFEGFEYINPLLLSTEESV
Tyrosine-protein kinase Lck (Homo sapiens), sequence (P06239 2-509 limits assumed): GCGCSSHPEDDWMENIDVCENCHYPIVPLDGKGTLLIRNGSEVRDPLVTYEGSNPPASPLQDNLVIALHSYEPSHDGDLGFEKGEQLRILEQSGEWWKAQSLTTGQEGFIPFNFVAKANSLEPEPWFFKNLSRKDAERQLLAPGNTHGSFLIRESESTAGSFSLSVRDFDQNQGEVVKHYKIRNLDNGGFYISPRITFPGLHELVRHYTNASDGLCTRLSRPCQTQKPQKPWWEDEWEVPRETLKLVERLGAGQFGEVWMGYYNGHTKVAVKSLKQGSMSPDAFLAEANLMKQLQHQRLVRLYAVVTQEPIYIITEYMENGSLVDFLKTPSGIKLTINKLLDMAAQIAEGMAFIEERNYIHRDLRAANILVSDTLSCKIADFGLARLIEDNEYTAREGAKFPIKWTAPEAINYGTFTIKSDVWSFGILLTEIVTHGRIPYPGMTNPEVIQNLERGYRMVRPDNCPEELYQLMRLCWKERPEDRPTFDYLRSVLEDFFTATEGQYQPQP
Tyrosine-protein kinase Lyn (Homo sapiens), sequence (P07948 2-512 limits assumed): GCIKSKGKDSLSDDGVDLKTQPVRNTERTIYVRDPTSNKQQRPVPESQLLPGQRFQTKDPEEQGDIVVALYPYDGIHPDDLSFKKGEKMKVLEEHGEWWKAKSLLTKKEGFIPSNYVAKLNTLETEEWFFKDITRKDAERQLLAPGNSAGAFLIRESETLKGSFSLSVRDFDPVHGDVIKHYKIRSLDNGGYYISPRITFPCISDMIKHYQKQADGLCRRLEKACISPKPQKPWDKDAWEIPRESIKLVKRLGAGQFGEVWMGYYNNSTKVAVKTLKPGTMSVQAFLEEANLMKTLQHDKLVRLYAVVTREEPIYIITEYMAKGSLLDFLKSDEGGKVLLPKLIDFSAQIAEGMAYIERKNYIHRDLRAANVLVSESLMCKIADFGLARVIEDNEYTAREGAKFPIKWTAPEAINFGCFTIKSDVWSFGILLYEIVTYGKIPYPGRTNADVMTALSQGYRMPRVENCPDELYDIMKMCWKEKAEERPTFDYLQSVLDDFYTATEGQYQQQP
Glycogen synthase kinase-3 beta (Homo sapiens), sequence (P49841 whole entry, looked up): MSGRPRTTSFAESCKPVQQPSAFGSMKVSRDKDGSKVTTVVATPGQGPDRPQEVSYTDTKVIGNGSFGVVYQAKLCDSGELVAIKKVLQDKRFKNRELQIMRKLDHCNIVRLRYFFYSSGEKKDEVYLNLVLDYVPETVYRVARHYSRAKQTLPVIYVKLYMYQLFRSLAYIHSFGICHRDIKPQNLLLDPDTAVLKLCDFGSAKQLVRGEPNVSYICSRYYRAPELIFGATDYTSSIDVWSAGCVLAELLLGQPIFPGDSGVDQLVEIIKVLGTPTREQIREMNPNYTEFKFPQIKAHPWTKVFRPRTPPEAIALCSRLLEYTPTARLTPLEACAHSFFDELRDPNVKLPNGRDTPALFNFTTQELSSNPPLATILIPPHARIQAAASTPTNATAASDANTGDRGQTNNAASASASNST
Serine/threonine-protein kinase PLK1 (Homo sapiens), sequence (P53350 whole entry): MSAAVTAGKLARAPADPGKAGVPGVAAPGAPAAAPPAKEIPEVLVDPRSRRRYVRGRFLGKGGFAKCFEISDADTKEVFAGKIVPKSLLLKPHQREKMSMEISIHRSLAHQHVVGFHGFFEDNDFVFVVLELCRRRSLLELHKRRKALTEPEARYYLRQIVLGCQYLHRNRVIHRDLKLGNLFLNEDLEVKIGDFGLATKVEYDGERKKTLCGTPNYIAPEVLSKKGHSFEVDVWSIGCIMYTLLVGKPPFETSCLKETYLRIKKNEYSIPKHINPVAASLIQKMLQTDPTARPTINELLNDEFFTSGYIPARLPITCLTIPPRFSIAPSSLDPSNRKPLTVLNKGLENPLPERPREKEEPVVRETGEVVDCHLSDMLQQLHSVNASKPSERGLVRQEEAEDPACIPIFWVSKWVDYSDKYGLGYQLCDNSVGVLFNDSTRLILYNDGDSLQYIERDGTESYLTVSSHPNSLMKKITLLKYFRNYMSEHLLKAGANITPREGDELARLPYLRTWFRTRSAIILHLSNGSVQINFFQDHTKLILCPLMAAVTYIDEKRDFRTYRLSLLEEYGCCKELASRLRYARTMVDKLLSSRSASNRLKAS
Serine/threonine-protein kinase 3 (Homo sapiens), sequence (Q13188 whole entry): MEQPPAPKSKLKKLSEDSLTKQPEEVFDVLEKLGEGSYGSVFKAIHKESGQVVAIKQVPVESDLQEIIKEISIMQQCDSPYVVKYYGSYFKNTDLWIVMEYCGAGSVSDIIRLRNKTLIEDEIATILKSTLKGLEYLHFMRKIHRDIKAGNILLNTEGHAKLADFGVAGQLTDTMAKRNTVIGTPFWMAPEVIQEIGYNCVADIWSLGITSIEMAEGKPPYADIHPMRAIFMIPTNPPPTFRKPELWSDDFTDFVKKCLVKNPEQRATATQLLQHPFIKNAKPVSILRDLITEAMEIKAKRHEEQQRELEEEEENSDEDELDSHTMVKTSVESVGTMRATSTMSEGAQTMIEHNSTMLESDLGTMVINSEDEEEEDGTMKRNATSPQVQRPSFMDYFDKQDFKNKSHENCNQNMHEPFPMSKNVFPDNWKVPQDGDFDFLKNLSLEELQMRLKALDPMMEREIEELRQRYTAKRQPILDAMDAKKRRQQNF
RAC-gamma serine/threonine-protein kinase (Homo sapiens), sequence (Q9Y243 whole entry): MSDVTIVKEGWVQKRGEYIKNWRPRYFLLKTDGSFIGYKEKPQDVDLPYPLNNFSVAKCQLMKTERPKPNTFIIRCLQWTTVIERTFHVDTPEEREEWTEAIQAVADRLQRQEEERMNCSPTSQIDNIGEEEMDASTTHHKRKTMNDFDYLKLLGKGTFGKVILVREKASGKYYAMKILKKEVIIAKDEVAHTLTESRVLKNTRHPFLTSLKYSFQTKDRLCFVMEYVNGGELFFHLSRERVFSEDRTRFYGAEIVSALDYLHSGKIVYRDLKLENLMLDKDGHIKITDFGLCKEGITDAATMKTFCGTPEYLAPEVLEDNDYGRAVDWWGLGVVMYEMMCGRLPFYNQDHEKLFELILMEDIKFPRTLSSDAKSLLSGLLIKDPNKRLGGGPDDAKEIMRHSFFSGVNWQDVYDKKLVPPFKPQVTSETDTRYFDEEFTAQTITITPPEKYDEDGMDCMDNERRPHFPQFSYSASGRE
Serine/threonine-protein kinase PAK 2 (Homo sapiens), sequence (Q13177 whole entry): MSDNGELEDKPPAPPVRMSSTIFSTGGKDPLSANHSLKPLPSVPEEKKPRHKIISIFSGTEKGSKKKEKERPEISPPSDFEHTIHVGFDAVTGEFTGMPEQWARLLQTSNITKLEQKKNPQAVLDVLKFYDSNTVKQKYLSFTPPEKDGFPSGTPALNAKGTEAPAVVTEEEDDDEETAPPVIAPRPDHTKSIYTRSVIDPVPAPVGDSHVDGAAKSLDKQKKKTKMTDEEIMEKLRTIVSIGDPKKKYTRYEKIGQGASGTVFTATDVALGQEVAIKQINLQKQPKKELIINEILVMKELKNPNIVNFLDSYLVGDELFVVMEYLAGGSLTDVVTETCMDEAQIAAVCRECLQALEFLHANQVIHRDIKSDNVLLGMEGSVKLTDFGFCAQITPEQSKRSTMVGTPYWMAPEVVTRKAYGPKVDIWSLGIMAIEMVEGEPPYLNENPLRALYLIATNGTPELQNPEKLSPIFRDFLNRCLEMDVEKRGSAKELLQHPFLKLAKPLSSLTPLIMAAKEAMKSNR

CCCOc1ccc(/C=C2\SC(=O)NC2=O)cc1
Activity (Mus musculus [1]): 0.04 ×10⁹ /L | Activity (Mus musculus [2]): 6.3 mmol/L | Activity (Mus musculus [3]): 150 mmol/L | Activity (Mus musculus [4]): 12.2 g/dL | Activity (Mus musculus [5]): 85 U/L | inhibition [6]: 3% | Activity (Mus musculus [7]): 816 U/L | inhibition [8]: -1% | inhibition [9]: 1% | inhibition [10]: 9% | Activity (Mus musculus [11]): 0.2 mg/dL | inhibition [12]: 68% | Activity (Mus musculus [13]): 80 U/L | Activity (Mus musculus [14]): 14 mg/dL | inhibition [15]: 10% | inhibition [16]: -1% | Activity (Mus musculus [17]): 4.95 ×10⁹ /L | Activity (Mus musculus [18]): 760 U/L | inhibition [19]: 1% | inhibition [20]: -1% | inhibition [21]: -1% | Activity (Mus musculus [22]): 7.2 mmol/L | Activity (Mus musculus [23]): 80 mg/dL | inhibition [24]: 9% | inhibition [25]: -1% | inhibition [26]: 3% | inhibition [27]: 4% | inhibition [28]: 3% | inhibition [29]: 9% | Activity (Mus musculus [30]): 0.2 mg/dL | Activity (Mus musculus [31]): 11.7 g/dL | inhibition [32]: 5% | Activity (Mus musculus [33]): Non-toxic | inhibition [34]: -4% | inhibition [35]: 8% | inhibition [36]: -3% | Activity (Mus musculus [37]): 3.3 g/dL | Activity (Mus musculus [38]): 3.61 ×10⁹ /L | Activity (Mus musculus [39]): 0.08 ×10⁹ /L | Activity (Mus musculus [40]): Non-toxic | Activity (Mus musculus [41]): 145 mmol/L | inhibition [42]: -1% | Activity (Mus musculus [43]): 0.61 ×10⁹ /L | inhibition [44]: 3% | Activity (Mus musculus [45]): 878 U/L | inhibition [46]: 1% | Activity (Mus musculus [47]): 5.7 mg/dL | Activity (Mus musculus [48]): 2.6 g/dL
